Data taken from the RNAGym collection of RNA variant scans (doi:10.1126/science.aae0568).
Fewer inactive variants are shown than the library holds.

B1: tRNA (parent)
chain: GUUCCGUUGGCGUAAUGGUAACGCGUCUCCCUCCUAAGGAGAAGACUGCGGGUUCGAGUCCCGUACGGAACG

Variants of: B1
Experiment: yeast fitness relative to wild type (ratio to wild type); higher = fitter; tRNA-Arg(CCU), competitive growth, 37 C, YPD
Summary of the method: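 Amplicons of the tRNA-Arg(CCU) gene were sequenced, 100-nucleotide paired-end, from the start population and from each end population of a pooled yeast competition. The competition, in six parallel replicates, lasted 24 hours in YPD at 37°C. Fitness relative to wild type was calculated from changes in genotype frequencies. Genotypes had to have ≥ 100 starting reads, and estimates < 0.5 were set to 0.5.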

Row | Variant | yeast fitness
1 | GUUCCGUUGGCGUAAUGGUUACGGGUCUCCGUCCUAAGGAGAAGACUGCGGAUUGGAGUCUCGUACGGAACG [A20U C24G C31G G52A C55G C61U] | ≤ 0.5
2 | GUUCCGUUGGCGUAAUGGUUAUGUGUCUCCCUCCUAAGGAGAAGACUGCGGGUUCGAGUCCCGUACGGAACG [A20U C22U C24U] | ≤ 0.5
3 | GUUCCGUUGGCGUAAUGGUUACGCGUCUCCUUCCUAAGGAGAAGACUGCGGGUUCAAGUCCCGUACGGCACG [A20U C31U G56A A69C] | ≤ 0.5
4 | GUUCCGUUGGCGUAAUGGUUACGCGUCUCCCUCCUAAGGAGAAGCCUGCGGGUUCGAGUCCCGUCCGGAACG [A20U A45C A65C] | 0.63
5 | GUUCCGUUGGCGUAAUGGUUACGCGUGUCGCUCCUCAGGAGAAGACUGCGGGUUCGAGUCCCGUACGGAUCG [A20U C27G C30G A36C A70U] | ≤ 0.5
6 | GUUCCGUUGGCGUAAUGGUUACGCGUCUCCCUCGUCAGGAGAAGACUGCGGGUUUGAGUCCCGUACGGAACG [A20U C34G A36C C55U] | 0.528
7 | GUUCCGUUGGCGUAAUGGUUACGCGUCUGCCUCCUAGGGAGAAAACUGCGGGUUCGAGUCCCAUACGGAACG [A20U C29G A37G G44A G63A] | ≤ 0.5
8 | GUUCCGUUGGCGUAAUGGUUAGGCGUCUCCCUCCUAAGGGGAAGACUGCGGGUUCGAGUCCCGUACGGAACG [A20U C22G A40G] | 0.745
9 | GUUCCGUUGGCGUAAUGGUUAUGCGUCUCCCUACUAAGGAGAAGACUGCGGGUUCGAGUCCCGUAAGGAACG [A20U C22U C33A C66A] | ≤ 0.5
10 | GUUCCGUUGGCGUAAUGGUUACGCGUCUCCGUCCUCAGGAGAAGGCUGCGGGUUCGAGUCCCGUACGGAUCG [A20U C31G A36C A45G A70U] | ≤ 0.5
11 | GUUCCGUUGGCGUAAUGGUUACGCGUGUCCCUCCUAAGGAGAAGACUGAGGGUUCGAGUCCCGUACGGAACG [A20U C27G C49A] | ≤ 0.5
12 | GUUCCGUUGGCGUAAUGGUUACGCGUCUCCUUCCUAACGAGAAGACUGCGGGUUCGAGUCCCGUACGGAACG [A20U C31U G38C] | 0.553
13 | GUUCCGUUGGCGUAAUGGUUACGCGUCUCCCUCUUAAGGAGAAGACUGCGGGUUCGACUCCCGUACGGAACG [A20U C34U G58C] | ≤ 0.5
14 | GUUCCGUUGGCGUAAUGGUUACGCGUCUCCCUCGUAAGGAGAAGACUCCGGGUUCGAGUCCCGUACGGAACG [A20U C34G G48C] | 0.53
15 | GUUCCGUUGGCGUAAUGGUUACGUGUCUCCCUCCUAAGGAGAGGACUGCGGGUUCGAGACCCGUACGGAACG [A20U C24U A43G U59A] | ≤ 0.5
16 | GUUCCGUUGGCGUAAUGGUUACGCGUCUGCCUCCUAAGGAGAAGACCGGGGGUUCGAGUCCCCUACGGAACG [A20U C29G U47C C49G G63C] | ≤ 0.5
17 | GUUCCGUUGGCGUAAUGGUUACGCGUCUCCAUGCUAAGGAGAAGACUGCGGGUUCAAGUCCCGUACGGAACG [A20U C31A C33G G56A] | ≤ 0.5
18 | GUUCCGUUGGCGUAAUGGUUACGCGUCUCCUUCCUAAGGAGAAGACUGCGGGUUCGAGUCCAGUACGGUACG [A20U C31U C62A A69U] | ≤ 0.5
19 | GUUCCGUUGGCGUAAUGGUUACGCGUUUCCCUCCUAAGGAGAAGACUGCGGGUUCGAGUCCCGUACGGAACG [A20U C27U] | 1.05

Row | Variant | yeast fitness
20 | GUUCCGUUGGCGUAAUGGUUACGCGUAUCCCUCCUAAGGAGAAGACUGCGGGUUCGAGUCCCGUACGGAACG [A20U C27A] | 0.717
21 | GUUCCGUUGGCGUAAUGGUUACGCGUCUCCGUCCUAAGGAGAAGACUGCGGGUUGGAGUGCCGUAUGGAUCG [A20U C31G C55G C60G C66U A70U] | ≤ 0.5
22 | GUUCCGUUGGCGUAAUGGUUACGCGUCUCCCUCAUAAGGAGAAGACUGCGGGUUGGAGUCCCGUAAGGAACG [A20U C34A C55G C66A] | 0.561
23 | GUUCCGUUGGCGUAAUGGUUACGCGUUUCCCCCCUAAGGAGAAGACUGCGGCUUCGAGUCCCGUACGGAACG [A20U C27U U32C G52C] | ≤ 0.5
24 | GUUCCGUUGGCGUAAUGGUUACGCGUCUGCCUCCUAAGGAGAAGACUGGGGGUUCGAGUCCCCUACGGAACG [A20U C29G C49G G63C] | 0.543
25 | GUUCCGUUGGCGUAAUGGUUACGCGUCUUGCUCAAAAGGAGAAGACUCCGGGUUCGAGUCCCGUACGGAACG [A20U C29U C30G C34A U35A G48C] | ≤ 0.5
26 | GUUCCGUUGGCGUAAUGGUUACGCGUCUCCCUCCUAAGGAGAAGUCUGCGGGUUCGAGUCCCGUACGGAACG [A20U A45U] | 0.777
27 | GUUCCGUUGGCGUAAUGGUUACGGGUCUCCCUCCUAAGGAGAAGACUGGGGGUUCGAGUCCCGUACGGAACG [A20U C24G C49G] | ≤ 0.5
28 | GUUCCGUUGGCGUAAUGGUUACGCGUAUCCCUCCUAAGGCGAAGAAUGCGGGUUCGAGUCCCGUACGGAACG [A20U C27A A40C C46A] | ≤ 0.5
29 | GUUCCGUUGGCGUAAUGGUUACGCGUCUCACUCCUAAGGCGAAGACUGCGGGUUCGAGUCCCGUACGGAACG [A20U C30A A40C] | ≤ 0.5
30 | GUUCCGUUGGCGUAAUGGUUACGGGUCUCCCUCCUAAGGAGAAGACUGCGGGUUCGAGUCCCAUUCGGAACG [A20U C24G G63A A65U] | ≤ 0.5
31 | GUUCCGUUGGCGUAAUGGUUACGCGUCUCCCUCCUAAGGAGAAGAGUGCGCGUUCGAGUCUCGUACGGAACG [A20U C46G G51C C61U] | ≤ 0.5
32 | GUUCCGUUGGCGUAAUGGUUAGGCGUCUCCCUCCUAAGGAGAAGACCGCGGGUUCGAGUCCCGUACGGAACG [A20U C22G U47C] | ≤ 0.5
33 | GUUCCGUUGGCGUAAUGGUUAGGCGUCUCCCUCCUAAGGGGAAGACUGCGGGUUCGAGUCCCGUAUGGAACG [A20U C22G A40G C66U] | ≤ 0.5
34 | GUUCCGUUGGCGUAAUGGUUACGCGUCUCCGUCCUAAGGAGAAGACUGCGGGUUGGUGUCCCGUACGGAACG [A20U C31G C55G A57U] | ≤ 0.5
35 | GUUCCGUUGGCGUAAUGGUUACGCGUCUCCGUCCUAAGGAGAAGACUGCGGGUUCGAGUCCCGUACGGCACG [A20U C31G A69C] | ≤ 0.5
36 | GUUCCGUUGGCGUAAUGGUUACGCGUCUCCCUACUAAGGACAAGACUGCGGGUUCGAGUCCCGUACGGAACG [A20U C33A G41C] | ≤ 0.5
37 | GUUCCGUUGGCGUAAUGGUUACGCGUGUACCUCCUAAGGAGAAGACUGCGGGUUCGGGUCCCGUGCGGAACG [A20U C27G C29A A57G A65G] | ≤ 0.5
